Test results as given in ChEMBL document CHEMBL1641481, “Synthesis and biological evaluation of novel dihydro-aryl/alkylsulfanyl-cyclohexylmethyl-oxopyrimidines (S-DACOs) as high active anti-HIV agents” (Bioorg Med Chem Lett, 2011).

Tests used:
[1] = Selectivity index, ratio of CC50 for human […] cells to EC50 for HIV1 3B infected in human C8166 cells; format: toxicity, cell-based; conditions: read-out: Ratio CC50/IC50
In short: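 SI was calculated as CC50/EC50. CC50 came from the 72 h MTT assay on uninfected C8166 cells. EC50 came from the 3-day syncytium-count assay in C8166 cells infected with HIV-1 IIIB at MOI 0.02. Both values are means of three experiments.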

[2] = tested on: Human immunodeficiency virus 1; assay: Antiviral activity against HIV1 3B infected in human PBMC assessed as protection against virus-induced cytopathogenicity after 3 days; format: functional, organism-based; conditions: Human immunodeficiency virus 1, 3B, 72 h
[3] = tested on: Human immunodeficiency virus 1; assay: Antiviral activity against HIV1 3B infected in human A17 cells assessed as protection against virus-induced cytopathogenicity after 3 days; format: functional, organism-based; conditions: Human immunodeficiency virus 1, 3B, A17, 72 h

Row | EC50 [2] [µM] | EC50 [3] [µM] | Structure (SMILES) | selectivity ratio [1]
1 | – | – | COc1ccc(C(=O)CSc2nc(CC3CCCCC3)c(C)c(=O)[nH]2)cc1 | 396
2 | – | – | Cc1cn([C@H]2C[C@H](N=[N+]=[N-])[C@@H](CO)O2)c(=O)[nH]c1=O [ZIDOVUDINE] | 444000
3 | – | – | CCc1c(CC2CCCCC2)nc(SCc2ccccc2)[nH]c1=O | 776
4 | – | – | Cc1ccnc2c1NC(=O)c1cccnc1N2C1CC1 [NEVIRAPINE] | > 15200
5 | 0.031 | 0.046 | CC(C)c1c(CC2CCCCC2)nc(SCC(=O)c2ccccc2)[nH]c1=O | 3.62e+06
6 | – | – | CCc1c(Cc2ccccc2)nc(SCC(=O)c2ccc(OC)cc2)[nH]c1=O | > 10500
7 | – | – | CC(C)c1c(CC2CCCCC2)nc(SCc2ccccc2)[nH]c1=O | 2.54e+06
8 | – | – | CCc1c(Cc2ccccc2)nc(SCC(=O)c2ccccc2)[nH]c1=O | > 6850
9 | – | – | CC(C)c1c(CC2CCCCC2)nc(SCC(=O)c2ccccc2O)[nH]c1=O | 117000
10 | – | – | COc1ccc(C(=O)CSc2nc(Cc3ccccc3)c(C(C)C)c(=O)[nH]2)cc1 | > 3390
11 | – | – | Cc1c(CC2CCCCC2)nc(SCC(=O)c2ccccc2)[nH]c1=O | 2150
12 | – | – | CCc1c(CC2CCCCC2)nc(SCC(=O)c2ccccc2)[nH]c1=O | 6.32e+06
13 | – | – | COc1ccc(C(=O)CSc2nc(CC3CCCCC3)c(C(C)C)c(=O)[nH]2)cc1 | 1.39e+06
14 | – | – | CC(C)c1c(Cc2ccccc2)nc(SCC(=O)c2ccccc2)[nH]c1=O | > 37700
15 | – | – | Cc1c(CC2CCCCC2)nc(SCC(C)C)[nH]c1=O | 34
16 | – | – | CC(C)CSc1nc(CC2CCCCC2)c(C(C)C)c(=O)[nH]1 | 1710
17 | – | – | Cc1c(CC2CCCCC2)nc(SCc2ccccc2)[nH]c1=O | 48
18 | – | – | CCc1c(CC2CCCCC2)nc(SCC(C)C)[nH]c1=O | 691
19 | – | – | CCc1c(CC2CCCCC2)nc(SCC(=O)c2ccc(OC)cc2)[nH]c1=O | 516000
